Active and inactive are the calls of the source. The calls are words filed in the database; no cut-off is given here.

Assay [1] is described as follows: Induction of IFN-gamma secretion in human CD161+ CD3+ NKT cells at 10 ug/ml after 18 hrs relative to basal level. The class given is functional. The gist of the method: (§1)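 Human Vα24i NKT cell lines were expanded for 10 days on irradiated (3,000 rad) autologous immature DCs with 10 units/ml IL-2. The cells (1 × 10^5) were cocultured with 5 × 10^4 irradiated immature CD14+ DCs plus glycolipid at 10 μg/ml. Supernatants were collected at 18 h and read on a 22-plex Luminex bead panel. Triplicates, mean ± SD.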

Assay [2] is described as follows: Induction of IL2 secretion in human CD161+ CD3+ NKT cells at 10 ug/ml after 18 hrs relative to basal level. The format is functional. In short, it runs like this: as §1
A short description of assay [3]: Induction of IL12p70 secretion in human CD161+ CD3+ NKT cells at 10 ug/ml after 18 hrs relative to basal level. The class given is functional. In short, it runs like this:
as §1

The nature of assay [4]: Induction of IL12p40 secretion in human CD161+ CD3+ NKT cells at 10 ug/ml after 18 hrs relative to basal level. The class given is functional. The gist of the method:
as §1

Assay [5] is described as follows: Induction of RANTES secretion in human CD161+ CD3+ NKT cells at 10 ug/ml after 18 hrs relative to basal level. The class given is functional. In short, it runs like this:
as §1

Assay [6] is described as follows: Induction of MIPalpha secretion in human CD161+ CD3+ NKT cells at 10 ug/ml after 18 hrs relative to basal level. The class given is functional. In short, it runs like this:
as §1

Assay [7] in a line: Induction of MCP1 secretion in human CD161+ CD3+ NKT cells at 10 ug/ml after 18 hrs relative to basal level. The class given is functional. The gist of the method: as §1
Assay [8] can be described thus: Induction of IL8 secretion in human CD161+ CD3+ NKT cells at 10 ug/ml after 18 hrs relative to basal level. The class given is functional. In short, it runs like this:
as §1

The nature of assay [9]: Induction of TNFalpha secretion in human CD161+ CD3+ NKT cells at 10 ug/ml after 18 hrs relative to basal level. The format is functional. The gist of the method:
as §1

Assay [10] in a line: Induction of IL3 secretion in human CD161+ CD3+ NKT cells at 10 ug/ml after 18 hrs relative to basal level. The format is functional. The gist of the method: as §1
The nature of assay [11]: Induction of GM-CSF secretion in human CD161+ CD3+ NKT cells at 10 ug/ml after 18 hrs relative to basal level. The class given is functional. The gist of the method: as §1
Assay [12] is described as follows: Induction of IL15 secretion in human CD161+ CD3+ NKT cells at 10 ug/ml after 18 hrs relative to basal level. The format is functional. The gist of the method:
as §1

The nature of assay [13]: Induction of IL4 secretion in human CD161+ CD3+ NKT cells at 10 ug/ml after 18 hrs relative to basal level. The class given is functional. The gist of the method:
as §1

Assay [14] can be described thus: Induction of IL6 secretion in human CD161+ CD3+ NKT cells at 10 ug/ml after 18 hrs relative to basal level. The class given is functional. The gist of the method: as §1
The nature of assay [15]: Induction of IL10 secretion in human CD161+ CD3+ NKT cells at 10 ug/ml after 18 hrs relative to basal level. The class given is functional. The gist of the method: as §1
Assay [16] in a line: Induction of IL13 secretion in human CD161+ CD3+ NKT cells at 10 ug/ml after 18 hrs relative to basal level. The format is functional. The gist of the method: as §1
The next assay concerns NKT. Nature of the assay: Stimulation of cell expansion of human invariant CD161+/ Valpha24+/ CD56+/ CD3+ NKT cells by flow cytometry method. The format is functional, cell-based. In short, it runs like this:
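CD56+ NK/NKT mixtures (2 × 10^6) were isolated from human leukopaks with anti-CD56 microbeads. They were cocultured with 4 × 10^5 autologous immature CD14+ DCs pulsed with glycolipid at 3 μg/ml, or with 0.3% DMSO, on day 2 for 18 h. Suspension cells were then transferred and kept in 100 units/ml IL-2 with fresh medium every 3 days. On day 9, CD161+/Vα24TCR+ cells were gated by flow cytometry and total Vα24i NKT cells counted. Triplicates, mean ± SD.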
A general note: A flow cytometer gives signals particle by particle.

In the next assay the test system is TC1. As to the kind of experiment: Antitumor activity in TC1 cells xenografted C57BL/6 mouse assessed as suppression of tumor growth at 2 ug, iv. The class given is functional, cell-based. The gist of the method: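 C57BL/6 mice (n = 5/group) were inoculated i.v. with TC-1 lung cancer cells. They were then treated i.v. with 2 μg glycolipid per mouse, or 100 μl of 1% DMSO, twice weekly for 4 weeks. Kaplan–Meier survival and body weight were followed, with tumor-free mice as an additional control.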

For another assay, the system named is 4T1. Nature of the assay: Antitumor activity in mouse 4T1 cells xenografted BALB/c mouse assessed as suppression of tumor growth at 2 ug, iv. The class given is functional, cell-based. In short, it runs like this: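 BALB/c mice (n = 6) were inoculated s.c. with 4T1 breast cancer cells. From day 3 they were treated i.v. with glycolipid or vehicle twice weekly for 4 weeks. Tumor volume was recorded every 3 days for 1 month, and survival was monitored up to 54 days.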

As for `CCCCCCCCCCCCCCCCCCCCCCCCCC(=O)N[C@@H](CS[C@H]1O[C@H](CO)[C@H](O)[C@H](O)[C@H]1O)[C@H](O)[C@H](O)CCCCCCCCCCCCCC`, the Activity in assay [1] worked out at 1.3; in assay [2], 1.2; in [3], 1; in assay [4], 1.7; in assay [5] it was 1.5; in assay [6], 1.5. The Activity in assay [7] came to 1.4; in assay [8], 1.9; in assay [9] it was 2.5; in assay [10], 1.1; in assay [11], 1.6; in assay [12] it was 1.8. Moreover, the Activity in assay [13] is recorded as 2.1; in assay [14] it was 1.5; in assay [15], 0.6; in assay [16], 1.6.
For `CCCCCCCCCCCCCC[C@@H](O)[C@@H](O)[C@H](CO[C@H]1O[C@H](CO)[C@H](O)[C@H](O)[C@H]1O)NC(=O)CCc1ccc(CC(C)C)cc1`, the Activity in assay [1] came to 1.9; in assay [2], 1.3; in assay [3], 1.8; in assay [4] it was 1.8; in assay [5], 1.3; in assay [6] it was 2.8. Further, the Activity is 0.9 in assay [7]; 5.5 in assay [8]; 1.9 in assay [9]; 1.9 in assay [10]; 3.8 in assay [11]; 2.2 in [12]. Besides, the Activity in assay [13] came out at 2.2; in [14], 2.1; in assay [15] it was 2.2; in assay [16] it was 1.4. Further, the result with NKT was Active.
With `CCCCCCCCCCCCCC[C@@H](O)[C@@H](O)[C@H](CO[C@H]1O[C@H](CO)[C@H](O)[C@H](O)[C@H]1O)NC(=O)CCCCCCCCCc1ccccc1`, the Activity in assay [1] is reported as 4.2; in assay [2] it was 3.4; in [3], 2.3; in assay [4] it was 1.4; in [5] it was 2.1; in assay [6], 3.4. Also, the Activity in [7] is listed as 1.5; in assay [8], 2.2; in [9], 5.6; in assay [10] it was 1.8; in assay [11] it was 3.4; in [12], 2.3. Besides, the Activity in assay [13] is on record as 3.2; in assay [14] it was 1.6; in [15], 1.4; in assay [16] it was 1.6. The outcome in the assay with TC1, in the assay with 4T1 and in the assay on NKT was Active.
As for `CCCCCCCCCCCCCCCCCCCCCCCCCC(=O)N[C@@H](CO[C@@H]1O[C@H](CO)[C@H](O)[C@H](OS(=O)(=O)[O-])[C@H]1O)[C@H](O)[C@H](O)CCCCCCCCCCCCCC.[Na+]`, the Activity in [1] worked out at 2.2; in assay [2] it was 1.6; in [3], 1.6; in [4], 1.8; in assay [5] it was 1.5; in assay [6], 3.2. Besides, the Activity in assay [7] came out at 1.5; in [8] it was 1.9; in assay [9], 3.7; in [10] it was 2.3; in [11], 4.1; in assay [12] it was 2.2. For the same compound, the Activity is 2.9 in [13], 1.9 in assay [14], 1.8 in assay [15] and 2.4 in assay [16].
As to `CCCCCCCCCCCCCC[C@@H](O)[C@@H](O)[C@H](CO[C@H]1O[C@H](CO)[C@H](O)[C@H](O)[C@H]1O)NC(=O)CCc1ccc(C(F)(F)F)cc1`, the Activity in assay [1] came to 2.8; in assay [2], 1.5; in assay [3], 1.7; in [4] it was 1.9; in assay [5] it was 1.7; in assay [6] it was 3.4. Besides, the Activity in [7] stood at 1.4; in [8], 2.4; in [9], 3.3; in [10] it was 1.6; in assay [11], 3.5; in [12], 2.1. Also, the Activity in [13] is on record as 2.4; in assay [14], 2.3; in assay [15], 1.7; in [16] it was 2.1.
As for `CCCCCCCCCCCCCC[C@@H](O)[C@@H](O)[C@H](CO[C@H]1O[C@H](CO)[C@H](O)[C@H](O)[C@H]1O)NC(=O)CCCc1ccccc1`, the Activity is 2.1 in assay [1]; 1.4 in assay [2]; 1.2 in [3]; 1.4 in [4]; 1.5 in [5]; 3.2 in assay [6]. Also, the Activity in assay [7] is given as 1; in assay [8], 1.6; in assay [9], 3.3; in [10], 1.8; in assay [11], 2.8; in [12] it was 2.2. For the same compound, the Activity is 1.9 in assay [13], 1.6 in assay [14], 1.3 in [15] and 1.6 in [16].

Source of the values: ChEMBL document CHEMBL1145518, “Potent immune-modulating and anticancer effects of NKT cell stimulatory glycolipids” (2007).
